Legend:
HCT-116 [1] = experiment: Cytotoxicity against human HCT116 cells after 72 hrs by MTS assay; type: functional, cell-based; conditions: HCT-116, 72 h
Outline: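 HCT-116 kept in McCoy's 5a with 10% FBS, 1% nonessential amino acids, 2% HEPES and 1% antibiotic at 37 °C, 5% CO2. Seeded at 5000-3,000 cells/well 24 or 48 h before treatment. Serial dilutions in DMSO (<0.5% in medium) applied for 72 h. MTS/phenazine methosulfate added for 3 h, OD490 read versus 0.5% DMSO controls. IC50 given as mean ± S.D. of three experiments.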

Caco-2 [2] = experiment: Cytotoxicity against human Caco2 cells after 72 hrs by MTS assay; type: functional, cell-based; conditions: Caco-2, 72 h
Outline: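 Caco-2 grown in EMEM with 10% FBS, 1% nonessential amino acids, 1% L-glutamine and 1% antibiotic at 37 °C, 5% CO2. Cells plated at 5000-3,000/well 24 or 48 h before dosing. Serially diluted samples in DMSO (<0.5% in medium) for 72 h. Then MTS plus phenazine methosulfate for 3 h at 37 °C, OD490 read against 0.5% DMSO controls. IC50 reported as mean ± S.D. of three experiments.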

[3] = Cytotoxicity against human CCD-18Co cells after 72 hrs by MTS assay; type: cell-based
Outline: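 72 h exposure to serially diluted samples in DMSO (<0.5% in medium), with 0.5% DMSO controls in parallel. MTS reagent with phenazine methosulfate then added for 3 h at 37 °C. Absorbance at 490 nm gives cell number relative to controls. IC50 is the concentration giving 50% growth inhibition, reported as mean ± S.D. of three separate experiments.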

HCT-116 [4] = experiment: Ratio of etoposide IC50 to compound IC50 for human HCT116 cells; type: functional
Caco-2 [5] = experiment: Ratio of etoposide IC50 to compound IC50 for human Caco2 cells; type: functional

Row | SMILES | IC50 (HCT-116 [1]) [µM] | IC50 (Caco-2 [2]) [µM] | IC50 [3] [µM] | Ratio IC50 (HCT-116 [4]) | Ratio IC50 (Caco-2 [5])
1 | CCC(CC)COc1c(OC)cc2c3c1-c1cc4c(cc1C[C@@H]3N(C)CC2)OCO4 | 26.6 | 22.8 | 50.7 | – | –
2 | CCCCCOc1c(OC)cc2c3c1-c1cc4c(cc1C[C@@H]3N(C)CC2)OCO4 | 46.3 | 35.3 | 73.4 | – | –
3 | COc1cc2c3c(c1OC(=O)c1ccccc1)-c1cc4c(cc1C[C@@H]3N(C)CC2)OCO4 | 25.2 | 25.9 | 45.1 | – | –
4 | COc1c(Br)c2c3c(c1OC)-c1cc4c(cc1C[C@@H]3N(C)CC2)OCO4 | 100 | 101 | 181 | – | –
5 | COc1cc2c3c(c1OC)-c1cc4c(cc1C[C@@H]3N(C(C)=O)CC2)OCO4 | 186 | 160 | 188 | – | –
6 | CCOC(=O)N1CCc2cc(OC)c(OC)c3c2[C@@H]1Cc1cc2c(cc1-3)OCO2 | 81.4 | 83.2 | 112 | – | –
7 | COc1cc2c3c(c1OC)-c1cc4c(cc1C[C@@H]3N(S(C)(=O)=O)CC2)OCO4 | 196 | 196 | – | – | –
8 | CCOC(=O)N1CCc2cc(OC)c(O)c3c2[C@@H]1Cc1cc2c(cc1-3)OCO2 | 72.7 | 71.7 | 128 | – | –
9 | CCOC(=O)N1CCc2cc(OC)c(OCC)c3c2[C@@H]1Cc1cc2c(cc1-3)OCO2 | 73.3 | 73.5 | 134 | – | –
10 | CCOC(=O)N1CCc2cc(OC)c(OCc3ccccc3)c3c2[C@@H]1Cc1cc2c(cc1-3)OCO2 | 93.3 | 99.8 | 110 | – | –
11 | COc1cc2c(cc1OC)[C@H](Cc1ccc3c(c1)OCO3)N(C)CC2 | 191 | 191 | – | – | –
12 | COc1cc2c(c(-c3ccc4c(c3)OCO4)c1OC)[C@H](C)N(C)CC2 | 195 | 190 | – | – | –
13 | COc1cc2c3c(c1O)-c1cc4c(cc1C[C@@H]3N(C)CC2)OCO4 [DOMESTICINE] | 73.3 | 73.5 | 134 | 3 | 4
14 | COc1cc([C@@H]2c3cc4c(cc3[C@@H](O[C@@H]3O[C@@H]5CO[C@@H](C)O[C@H]5[C@H](O)[C@H]3O)[C@H]3COC(=O)[C@H]23)OCO4)cc(OC)c1O [ETOPOSIDE] | 25.5 | 18.6 | 44.4 | – | –
15 | COc1cc2c3c(c1OC)-c1cc4c(cc1CC3N(C)CC2)OCO4 (centres undefined) [NANTENINE] | 38.3 | 36.2 | 56.5 | – | –

From ChEMBL document CHEMBL1806433, “Cytotoxicity of aporphines in human colon cancer cell lines HCT-116 and Caco-2: an SAR study” (Bioorg Med Chem Lett, 2011)
